From ChEMBL document CHEMBL1148940, “New luffariellolide derivatives from the Indonesian sponge Acanthodendrilla sp” (2004)
Values after ≈ are worked out from the molar mass of the structure shown. Active and inactive are the calls of the source.

How the values were obtained:
[1] = system: Escherichia coli; assay: Antimicrobial activity against Escherichia coli DSM 10290 at 10 ug/disk after 24 hrs; type: functional; settings: for zone of inhibition at 10 µg/disc: DSM 10290, 24 h, read-out: IZ
Outline: (§1)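 Agar plate disk diffusion: disks impregnated with sample (5 or 10 µg per disk) placed on agar plates pre-inoculated with the test organism; solvent controls run against each organism. Plates incubated at 37 °C for 24 h, then clear inhibition zones around the disk measured in mm; sample scored active when zone exceeded 7 mm.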

[2] = system: Bacillus subtilis; assay: Antimicrobial activity against Bacillus subtilis DSM 2109 at 5 ug/disk after 24 hrs; type: functional; settings: for zone of inhibition at 5 µg/disc: DSM 2109, 24 h, read-out: IZ; outline: as §1
[3] = system: Staphylococcus aureus; assay: Antimicrobial activity against Staphylococcus aureus ATCC 25923 at 5 ug/disk after 24 hrs; type: functional
Outline: (§2)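 Agar plate disk diffusion: disks impregnated with test sample (5 or 10 µg per disk) placed on agar plates previously inoculated with the organism, with solvent controls. Plates incubated 24 h at 37 °C. Read-out is the diameter (mm) of the clear inhibition zone around the disk. A sample is scored active when the zone exceeds 7 mm.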

[4] = system: HeLa; assay: Cytotoxicity against human HeLa cells by MTT assay; type: functional, cell-based
[5] = system: Candida albicans; assay: Antimicrobial activity against Candida albicans at 5 ug/disk after 24 hrs; type: functional; outline: as §1
[6] = system: Cladosporium herbarum; assay: Antimicrobial activity against Cladosporium herbarum DSM 63422 at 5 ug/disk after 24 hrs; type: functional, organism-based; outline: as §1
[7] = system: Cladosporium herbarum; assay: Antimicrobial activity against Cladosporium herbarum DSM 63422 at 10 ug/disk after 24 hrs; type: functional; settings: for zone of inhibition at 10 µg/disc: DSM 63422, 24 h, read-out: IZ; outline: as §1
[8] = system: Bacillus subtilis; assay: Antimicrobial activity against Bacillus subtilis DSM 2109 at 10 ug/disk after 24 hrs; type: functional; settings: DSM 2109, 24 h, read-out: IZ; outline: as §1
[9] = system: Candida albicans; assay: Antimicrobial activity against Candida albicans at 10 ug/disk after 24 hrs; type: functional; settings: read-out: IZ; outline: as §1
[10] = system: Escherichia coli; assay: Antimicrobial activity against Escherichia coli DSM 10290 at 5 ug/disk after 24 hrs; type: functional; outline: as §2
[11] = system: Staphylococcus aureus; assay: Antimicrobial activity against Staphylococcus aureus ATCC 25923 at 10 ug/disk after 24 hrs; settings: for zone of inhibition at 10 µg/disc: ATCC 25923, 24 h, read-out: IZ
[12] = system: PC-12; assay: Cytotoxicity against rat PC12 cells by MTT assay; type: functional, cell-based
[13] = system: L5178Y; assay: Cytotoxicity against mouse L5178Y cells by MTT assay; type: functional; settings: read-out: ED50 (the source's name)
[14] = system: Cladosporium herbarum; assay: Antimicrobial activity against Cladosporium herbarum DSM 63422 by serial dilution assay; type: functional

Row | Compound | Activity [3] | Activity [4] | Activity [6] | zone of inhibition at 10 µg/disc [7] [mm] | zone of inhibition at 10 µg/disc [8] [mm] | zone of inhibition at 10 µg/disc [9] [mm] | Activity [10] | zone of inhibition at 10 µg/disc [11] [mm] | Activity [12] | EC50 [13] [µg/mL] | zone of inhibition at 10 µg/disc [1] [mm] | Activity [5] | also measured
1 | COC1OC(=O)C=C1CC/C=C(\C)CC/C=C(\C)CCC1=C(C)CCCC1(C)C (stereo not given) | inactive | inactive | inactive | 15 | 9 | 9 | inactive | 10 | inactive | 0.7 (≈ 1.75 µM) |  |  | Activity [1]: inactive; zone of inhibition at 5 µg/disc [2]: 7 mm; zone of inhibition at 5 µg/disc ([5]; read-out: IZ): 9 mm
2 | CCOC1OC(=O)C=C1CC/C=C(\C)CC/C=C(\C)CCC1=C(C)CCCC1(C)C (stereo not given) | inactive | inactive | inactive |  | 7 | 9 | inactive |  | inactive | > 100 | 12 | inactive | Activity [2]: inactive; Activity [7]: inactive; Activity [11]: inactive
3 | CC1=C(CC/C(C)=C/CC/C(C)=C/CCC2=CC(=O)OC2O)C(C)(C)CCC1=O (stereo not given) [ACANTHOLIDE B] | inactive | inactive | inactive | 10 | 12 | 10 | inactive | 10 | inactive | > 10 | 9 | inactive | Activity [2]: inactive
4 | CC(=O)[C@]1(CC/C(C)=C/CC/C(C)=C/CCC2=CC(=O)OC2O)[C@@H](O)CCC1(C)C (stereo not given in full) [ACANTHOLIDE D] |  | inactive |  |  |  |  |  |  | inactive | > 10 |  |  | 
5 | CC(=O)[C@]1(CC/C(C)=C/CC/C(C)=C/CCC2=CC(=O)OC2O)[C@H](O)CCC1(C)C (stereo not given in full) [ACANTHOLIDE E] |  | inactive |  |  |  |  |  |  | inactive | 7 (≈ 16.7 µM) |  |  | 
6 | CC1=C(CC/C(C)=C/CC/C(C)=C/CCC2=CC(=O)OC2O)C(C)(C)CCC1 (stereo not given) [LUFFARIELLOLIDE] |  | inactive | inactive | 20 | 12 | 10 |  | 11 | inactive | 3.3 (≈ 8.54 µM) | 10 | inactive | zone of inhibition at 5 µg/disc [2]: 7 mm; zone of inhibition at 5 µg/disc ([3]; ATCC 25923, 24 h, read-out: IZ): 7 mm; MIC [14]: 10.4 µg/mL (≈ 26.9 µM); zone of inhibition at 5 µg/disc ([10]; DSM 10290, 24 h, read-out: IZ): 7 mm
7 | NYSTATIN |  |  |  |  |  |  |  |  |  |  |  |  | MIC [14]: 1.06 µg/mL
